# Source: ChEMBL document CHEMBL1137764, “Design, synthesis, antibacterial activity and physicochemical parameters of novel N-4-piperazinyl derivatives of norfloxacin” (Bioorg Med Chem, 2009)
# How the values were obtained:
# Pseudomonas aeruginosa [1] = test: Antimicrobial activity against Pseudomonas aeruginosa at 4 ug/ml after 24 hrs by agar diffusion technique; type: functional; conditions: read-out: DIZ
# In short: (§1)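 Strains came from a university microbiology department. Inocula were 10⁶ CFU/mL. Mueller-Hinton agar was seeded with culture, poured 3–4 mm thick, and 10 mm cups were bored. Compounds were dissolved in DMF (10 mg/mL stock), diluted, and the solution was placed in the cups. Plates were incubated at 37 °C overnight. Inhibition zone diameter (mm) was read at 24 h.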
# Pseudomonas aeruginosa [2] = test: Antimicrobial activity against Pseudomonas aeruginosa at 16 ug/ml after 24 hrs by agar diffusion technique; type: functional; conditions: read-out: DIZ; in short: as §1
# Pseudomonas aeruginosa [3] = test: Antimicrobial activity against Pseudomonas aeruginosa at 64 ug/ml after 24 hrs by agar diffusion technique; type: functional; conditions: read-out: DIZ; in short: as §1
# Pseudomonas aeruginosa [4] = test: Antimicrobial activity against Pseudomonas aeruginosa at 128 ug/ml after 24 hrs by agar diffusion technique; type: functional; conditions: read-out: DIZ; in short: as §1
# Pseudomonas aeruginosa [5] = test: Antimicrobial activity against Pseudomonas aeruginosa at 512 ug/ml after 24 hrs by agar diffusion technique; type: functional; conditions: read-out: DIZ; in short: as §1
# Escherichia coli [6] = test: Antimicrobial activity against Escherichia coli at 4 ug/ml after 24 hrs by agar diffusion technique; type: functional; conditions: read-out: DIZ; in short: as §1
# Escherichia coli [7] = test: Antimicrobial activity against Escherichia coli at 16 ug/ml after 24 hrs by agar diffusion technique; type: functional; conditions: read-out: DIZ; in short: as §1
# Escherichia coli [8] = test: Antimicrobial activity against Escherichia coli at 64 ug/ml after 24 hrs by agar diffusion technique; type: functional; conditions: read-out: DIZ; in short: as §1
# Escherichia coli [9] = test: Antimicrobial activity against Escherichia coli at 128 ug/ml after 24 hrs by agar diffusion technique; type: functional; conditions: read-out: DIZ; in short: as §1
# Escherichia coli [10] = test: Antimicrobial activity against Escherichia coli at 512 ug/ml after 24 hrs by agar diffusion technique; type: functional; conditions: read-out: DIZ; in short: as §1
# Klebsiella pneumoniae [11] = test: Antimicrobial activity against Klebsiella pneumoniae at 4 ug/ml after 24 hrs by agar diffusion technique; type: functional; conditions: read-out: DIZ; in short: as §1
# Klebsiella pneumoniae [12] = test: Antimicrobial activity against Klebsiella pneumoniae at 16 ug/ml after 24 hrs by agar diffusion technique; type: functional; conditions: read-out: DIZ; in short: as §1
# Klebsiella pneumoniae [13] = test: Antimicrobial activity against Klebsiella pneumoniae at 64 ug/ml after 24 hrs by agar diffusion technique; type: functional; conditions: read-out: DIZ; in short: as §1
# Klebsiella pneumoniae [14] = test: Antimicrobial activity against Klebsiella pneumoniae at 128 ug/ml after 24 hrs by agar diffusion technique; type: functional; conditions: read-out: DIZ; in short: as §1
# Klebsiella pneumoniae [15] = test: Antimicrobial activity against Klebsiella pneumoniae at 512 ug/ml after 24 hrs by agar diffusion technique; type: functional; conditions: read-out: DIZ; in short: as §1
# Staphylococcus aureus [16] = test: Antimicrobial activity against Staphylococcus aureus at 4 ug/ml after 24 hrs by agar diffusion technique; type: functional; conditions: read-out: DIZ; in short: as §1
# Staphylococcus aureus [17] = test: Antimicrobial activity against Staphylococcus aureus at 16 ug/ml after 24 hrs by agar diffusion technique; type: functional; conditions: read-out: DIZ; in short: as §1
# Staphylococcus aureus [18] = test: Antimicrobial activity against Staphylococcus aureus at 64 ug/ml after 24 hrs by agar diffusion technique; type: functional; conditions: read-out: DIZ; in short: as §1
# Staphylococcus aureus [19] = test: Antimicrobial activity against Staphylococcus aureus at 128 ug/ml after 24 hrs by agar diffusion technique; type: functional; conditions: read-out: DIZ; in short: as §1
# Staphylococcus aureus [20] = test: Antimicrobial activity against Staphylococcus aureus at 512 ug/ml after 24 hrs by agar diffusion technique; type: functional; conditions: read-out: DIZ; in short: as §1
# Pseudomonas aeruginosa [21] = test: Antimicrobial activity against Pseudomonas aeruginosa after 24 hrs by agar diffusion technique; type: functional; conditions: for MIC: Pseudomonas aeruginosa, 24 h
# In short: (§2)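 Agar cup diffusion on Mueller-Hinton agar seeded from 10⁶ CFU/mL suspensions, with 10 mm cups in a 3–4 mm layer. Compounds were in DMF (10 mg/mL stock) at several concentrations. Plates were incubated at 37 °C and zones measured after 24 h. MIC was taken as the intercept of the plot of log concentration against inhibition zone diameter.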
# Escherichia coli [22] = test: Antimicrobial activity against Escherichia coli after 24 hrs by agar diffusion technique; type: functional; conditions: for MIC: Escherichia coli, 24 h; in short: as §2
# Klebsiella pneumoniae [23] = test: Antimicrobial activity against Klebsiella pneumoniae after 24 hrs by agar diffusion technique; type: functional; conditions: for MIC: Klebsiella pneumoniae, 24 h; in short: as §2
# Staphylococcus aureus [24] = test: Antimicrobial activity against Staphylococcus aureus after 24 hrs by agar diffusion technique; type: functional; conditions: for MIC: Staphylococcus aureus, 24 h; in short: as §2
# [25] = Octanol-phosphate buffer partition coefficient, log D at pH 7.4 by spectrophotometry; type: physicochemical
# In short: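 Shake-flask method. A 0.2 mg/mL stock was diluted into pH 7.4 phosphate buffer and mixed with an equal volume of n-octanol, phases mutually presaturated and protected from light. Samples were vortexed 3 min, then shaken 5 h at 25 °C. Both phases were assayed by UV at 270–280 nm. D is the molar concentration ratio, octanol to aqueous.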
MIC (Pseudomonas aeruginosa [21]) [µg/mL],MIC (Escherichia coli [22]) [µg/mL],SMILES,zone of inhibition at 4 µg/mL (Pseudomonas aeruginosa [1]) [mm],zone of inhibition at 16 µg/mL (Pseudomonas aeruginosa [2]) [mm],zone of inhibition at 64 µg/mL (Pseudomonas aeruginosa [3]) [mm],zone of inhibition at 128 µg/mL (Pseudomonas aeruginosa [4]) [mm],zone of inhibition at 512 µg/mL (Pseudomonas aeruginosa [5]) [mm],zone of inhibition at 4 µg/mL (Escherichia coli [6]) [mm],zone of inhibition at 16 µg/mL (Escherichia coli [7]) [mm],zone of inhibition at 64 µg/mL (Escherichia coli [8]) [mm],zone of inhibition at 128 µg/mL (Escherichia coli [9]) [mm],zone of inhibition at 512 µg/mL (Escherichia coli [10]) [mm],zone of inhibition at 4 µg/mL (Klebsiella pneumoniae [11]) [mm],zone of inhibition at 16 µg/mL (Klebsiella pneumoniae [12]) [mm],zone of inhibition at 64 µg/mL (Klebsiella pneumoniae [13]) [mm],zone of inhibition at 128 µg/mL (Klebsiella pneumoniae [14]) [mm],zone of inhibition at 512 µg/mL (Klebsiella pneumoniae [15]) [mm],logMIC (Pseudomonas aeruginosa [21]),logMIC (Escherichia coli [22]),logMIC (Klebsiella pneumoniae [23]),also measured
9,< 1,CCn1cc(C(=O)O)c(=O)c2cc(F)c(N3CCN(CN4N=C(C)CC4=O)CC3)cc21,0,3,3,7,18,8,8,10,10,10,0,2,3,6,11,0.95,0,0.9,zone of inhibition at 4 µg/mL (Staphylococcus aureus [16]): 0 mm; zone of inhibition at 16 µg/mL (Staphylococcus aureus [17]): 0 mm; zone of inhibition at 64 µg/mL (Staphylococcus aureus [18]): 7 mm; zone of inhibition at 128 µg/mL (Staphylococcus aureus [19]): 3 mm; zone of inhibition at 512 µg/mL (Staphylococcus aureus [20]): 3 mm; MIC (Klebsiella pneumoniae [23]): 8 µg/mL; logMIC (Staphylococcus aureus [24]): 1; MIC (Staphylococcus aureus [24]): 10 µg/mL; logD [25]: -0.85
> 512,> 512,CCn1cc(C(=O)O)c(=O)c2cc(F)c(N3CCN(c4nnc(-c5ccccc5)c(-c5ccccc5)n4)CC3)cc21,0,0,0,0,0,0,0,0,0,0,0,0,0,0,0,2.71,2.71,2.71,MIC (Klebsiella pneumoniae [23]): > 512 µg/mL; logMIC (Staphylococcus aureus [24]): 1.81; MIC (Staphylococcus aureus [24]): 64 µg/mL; logD [25]: -0.072
128,128,CCn1cc(C(=O)O)c(=O)c2cc(F)c(N3CCN(CN4C(=O)c5cccc6cccc(c56)C4=O)CC3)cc21,0,0,0,0,10,0,0,0,0,13,0,0,0,8,9,2.11,2.11,1.81,zone of inhibition at 4 µg/mL (Staphylococcus aureus [16]): 0 mm; zone of inhibition at 16 µg/mL (Staphylococcus aureus [17]): 0 mm; zone of inhibition at 64 µg/mL (Staphylococcus aureus [18]): 0 mm; zone of inhibition at 128 µg/mL (Staphylococcus aureus [19]): 0 mm; zone of inhibition at 512 µg/mL (Staphylococcus aureus [20]): 15 mm; MIC (Klebsiella pneumoniae [23]): 64 µg/mL; logMIC (Staphylococcus aureus [24]): 2.11; MIC (Staphylococcus aureus [24]): 128 µg/mL; logD [25]: -0.9
64,128,CCn1cc(C(=O)O)c(=O)c2cc(F)c(N3CCN(CN4C(=O)c5ccccc5C4=O)CC3)cc21,0,0,0,10,12,0,0,0,0,9,0,0,4,8,10,1.81,2.11,0.95,zone of inhibition at 4 µg/mL (Staphylococcus aureus [16]): 0 mm; zone of inhibition at 16 µg/mL (Staphylococcus aureus [17]): 0 mm; zone of inhibition at 64 µg/mL (Staphylococcus aureus [18]): 0 mm; zone of inhibition at 128 µg/mL (Staphylococcus aureus [19]): 0 mm; zone of inhibition at 512 µg/mL (Staphylococcus aureus [20]): 0 mm; MIC (Klebsiella pneumoniae [23]): 9 µg/mL; logMIC (Staphylococcus aureus [24]): 2.71; MIC (Staphylococcus aureus [24]): > 512 µg/mL
